Measurements from ChEMBL document CHEMBL1156750 (Bioorg Med Chem Lett, 2009).

Tests used:
Plasma = experiment: Anticoagulant activity in human plasma assessed as concentration required to double the prothrombin based clotting time after 30 seconds; assay type: functional
Outline: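 Human plasma prothrombin-based clotting time; value is the inhibitor concentration that doubles the clotting time, averaged from two independent determinations.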

Coagulation factor X = Coagulation factor X (Homo sapiens, UniProt P00742)
Chain of Coagulation factor X (P00742 41-179 limits assumed): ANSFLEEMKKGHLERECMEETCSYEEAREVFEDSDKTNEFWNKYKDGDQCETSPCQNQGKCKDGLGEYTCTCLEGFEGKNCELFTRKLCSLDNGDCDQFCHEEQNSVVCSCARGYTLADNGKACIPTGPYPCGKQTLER
Chain of Coagulation factor X (P00742 235-488 limits assumed): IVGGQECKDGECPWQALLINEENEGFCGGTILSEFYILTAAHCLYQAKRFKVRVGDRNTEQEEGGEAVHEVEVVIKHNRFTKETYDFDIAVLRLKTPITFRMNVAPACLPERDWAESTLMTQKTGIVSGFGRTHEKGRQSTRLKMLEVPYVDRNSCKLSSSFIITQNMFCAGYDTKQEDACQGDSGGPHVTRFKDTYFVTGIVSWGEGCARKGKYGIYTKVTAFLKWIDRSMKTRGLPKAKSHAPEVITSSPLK

Cytochrome P450 3A4 = Cytochrome P450 3A4 (Homo sapiens, UniProt P08684); experiment: Inhibition of CYP3A4 using BFC as a substrate; assay type: ADME
Chain of Cytochrome P450 3A4 (P08684 whole entry): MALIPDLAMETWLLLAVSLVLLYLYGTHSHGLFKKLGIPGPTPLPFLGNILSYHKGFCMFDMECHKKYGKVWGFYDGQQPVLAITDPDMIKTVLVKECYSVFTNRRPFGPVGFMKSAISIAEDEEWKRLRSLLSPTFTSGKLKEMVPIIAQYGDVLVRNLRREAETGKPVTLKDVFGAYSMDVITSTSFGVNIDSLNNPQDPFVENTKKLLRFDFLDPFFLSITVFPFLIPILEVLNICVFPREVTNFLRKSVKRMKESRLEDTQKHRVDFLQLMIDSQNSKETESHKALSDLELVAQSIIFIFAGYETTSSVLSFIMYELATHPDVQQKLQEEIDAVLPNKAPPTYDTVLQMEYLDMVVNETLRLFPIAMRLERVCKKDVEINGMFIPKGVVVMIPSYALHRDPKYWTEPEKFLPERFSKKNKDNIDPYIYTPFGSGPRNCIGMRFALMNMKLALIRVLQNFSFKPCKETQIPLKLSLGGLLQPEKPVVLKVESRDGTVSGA

Cytochrome P450 2C19 = Cytochrome P450 2C19 (Homo sapiens, UniProt P33261); experiment: Inhibition of CYP2C19; assay type: ADME
Chain of Cytochrome P450 2C19 (P33261 whole entry): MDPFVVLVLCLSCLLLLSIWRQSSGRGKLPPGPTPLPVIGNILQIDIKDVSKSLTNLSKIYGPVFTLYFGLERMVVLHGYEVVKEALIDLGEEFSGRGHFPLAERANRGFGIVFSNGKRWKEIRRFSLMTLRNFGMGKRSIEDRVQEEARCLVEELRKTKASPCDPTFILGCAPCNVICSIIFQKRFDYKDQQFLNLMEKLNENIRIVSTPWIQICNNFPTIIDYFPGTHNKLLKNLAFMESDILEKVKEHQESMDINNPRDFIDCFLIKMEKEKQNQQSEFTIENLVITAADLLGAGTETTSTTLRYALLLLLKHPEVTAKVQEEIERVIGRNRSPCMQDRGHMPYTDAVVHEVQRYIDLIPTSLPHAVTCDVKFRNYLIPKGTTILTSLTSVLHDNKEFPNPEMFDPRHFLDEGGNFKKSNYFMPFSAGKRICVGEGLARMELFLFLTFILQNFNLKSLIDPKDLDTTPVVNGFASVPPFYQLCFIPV

Cytochrome P450 2C9 = Cytochrome P450 2C9 (Homo sapiens, UniProt P11712); experiment: Inhibition of CYP2C9; assay type: ADME
Chain of Cytochrome P450 2C9 (P11712 whole entry): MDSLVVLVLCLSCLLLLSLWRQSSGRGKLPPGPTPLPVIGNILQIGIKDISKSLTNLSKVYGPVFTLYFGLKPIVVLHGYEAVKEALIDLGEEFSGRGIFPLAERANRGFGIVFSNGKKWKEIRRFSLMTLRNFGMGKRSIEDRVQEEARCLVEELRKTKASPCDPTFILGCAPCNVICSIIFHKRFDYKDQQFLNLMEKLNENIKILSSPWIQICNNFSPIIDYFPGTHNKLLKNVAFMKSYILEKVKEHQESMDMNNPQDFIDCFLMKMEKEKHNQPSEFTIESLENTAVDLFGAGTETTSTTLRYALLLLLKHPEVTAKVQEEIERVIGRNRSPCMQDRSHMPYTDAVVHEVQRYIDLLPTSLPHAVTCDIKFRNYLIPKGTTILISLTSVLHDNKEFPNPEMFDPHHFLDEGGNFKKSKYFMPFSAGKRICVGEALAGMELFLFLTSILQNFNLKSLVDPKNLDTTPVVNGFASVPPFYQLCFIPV

Rattus norvegicus [1] = experiment: Anticoagulant activity against Sprague-Dawley rat arterial thrombosis model induced by topical application of Fecl2; assay type: functional
Outline: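 Rat carotid artery thrombosis: vehicle (PEG-400) or compound given by 1 mL/kg gavage at 0 min (5, 10, 15, 30 mg/kg; n = 5, 6, 6, 4; vehicle n = 8), with aspirin 10 mg/kg iv 15 min before FeCl2. Rats anesthetized at 30 min. 50% FeCl2 applied topically at 60 min for 10 min. Thrombus weight taken 1 h later. ANOVA with Dunnett's test.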

Rattus norvegicus [2] = experiment: Ex vivo anticoagulant activity in Sprague-Dawley rat assessed as prolongation of prothrombin time at 30mg/kg, id after 120 mins; assay type: functional
Outline: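 Anesthetized rats dosed intraduodenally at 30 mg/kg in 10% ethanol/90% PEG300, then a saline flush. Arterial blood drawn into 3.8% Na-citrate (1/10, v/v) before dosing and at 30, 60, 90 and 120 min. Ex vivo prothrombin time measured on a micro coagulation analyzer using Thromboplastin-C reagent.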

| SMILES | Activity (Plasma) [µM] | IC50 (Coagulation factor X) [nM] | other results |
| --- | --- | --- | --- |
| Cc1cc2cc(N/C(=N\C(=O)N(C)C)N[C@H]3CCCCN(CC(=O)N4CCCC4)C3=O)ccc2o1 | 55 |  |  |
| Cc1cc2cc(N/C(=N\C(=O)c3ccncc3)N[C@H]3CCCCN(CC(=O)N4CCCC4)C3=O)ccc2o1 | 16 |  |  |
| Cc1cc2cc(N/C(=N\C(=O)c3cccc(C(N)=O)c3)N[C@H]3CCCCN(CC(=O)N4CCCC4)C3=O)ccc2o1 | 7 | 18 |  |
| CNC(=O)c1ccc(C(=O)/N=C(\Nc2ccc3oc(C)cc3c2)N[C@H]2CCCCN(CC(=O)N3CCCC3)C2=O)cn1 | 3 |  | IC50 (Cytochrome P450 3A4): 18 µM; IC50 (Cytochrome P450 2C19): 12 µM; IC50 (Cytochrome P450 2C9): 24 µM |
| Cc1cc2cc(N/C(=N\S(N)(=O)=O)N[C@H]3CCCCN(CC(=O)N4CCCC4)C3=O)ccc2o1 | >50 | 12 |  |
| Cc1cc2cc(N/C(=N\C(=O)c3cnccn3)N[C@H]3CCCCN(CC(=O)N4CCCC4)C3=O)ccc2o1 | 18 |  |  |
| Cc1cc2cc(N/C(=N\C(=O)c3cccc(C(=O)N(C)C)c3)N[C@H]3CCCCN(CC(=O)N4CCCC4)C3=O)ccc2o1 | 8 | 10 |  |
| CC(=O)/N=C(\Nc1ccc2oc(C)cc2c1)N[C@H]1CCCCN(CC(=O)N2CCCC2)C1=O | 70 |  |  |
| Cc1cc2cc(N/C(=N\C(=O)c3ccc(C(=O)O)nc3)N[C@H]3CCCCN(CC(=O)N4CCCC4)C3=O)ccc2o1 | 6.8 |  | IC50 (Cytochrome P450 3A4): 87 µM; IC50 (Cytochrome P450 2C19): 47 µM; IC50 (Cytochrome P450 2C9): 122 µM |
| Cc1cc2cc(N/C(=N\S(C)(=O)=O)N[C@H]3CCCCN(CC(=O)N4CCCC4)C3=O)ccc2o1 | 60 | 10 |  |
| Cc1cc2cc(N/C(=N\C(=O)c3ccc(C(N)=O)cc3)N[C@H]3CCCCN(CC(=O)N4CCCC4)C3=O)ccc2o1 | 5 | 3 | fold change (FC) (Rattus norvegicus [1]): >=3.6 |
| Cc1cc2cc(N/C(=N\C(=O)c3cccc(Cl)c3)N[C@H]3CCCCN(CC(=O)N4CCCC4)C3=O)ccc2o1 | >50 |  |  |
| Cc1cc2cc(N/C(=N\C(=O)c3cnn(C)c3)N[C@H]3CCCCN(CC(=O)N4CCCC4)C3=O)ccc2o1 | 11 |  |  |
| Cc1cc2cc(/N=C(/NC(=O)c3cccnc3)N[C@H]3CCCCN(CC(=O)N4CCCC4)C3=O)ccc2o1 | 7 |  | IC50 (Cytochrome P450 3A4): 0.3 µM; fold change (FC) (Rattus norvegicus [2]): >=3.2; IC50 (Cytochrome P450 2C19): 8 µM; IC50 (Cytochrome P450 2C9): 10 µM |
| Cc1cc2cc(N/C(=N\C(=O)c3ccoc3)N[C@H]3CCCCN(CC(=O)N4CCCC4)C3=O)ccc2o1 | 33 |  |  |
| Cc1cc2cc(/N=C(/NC#N)N[C@H]3CCCCN(CC(=O)N4CCCC4)C3=O)ccc2o1 | 32 |  | fold change (FC) (Rattus norvegicus [1]): ≥ 1.8; fold change (FC) (Rattus norvegicus [2]): >=1.8 |
| Cc1cc2cc(N/C(=N\C(=O)c3ccsc3)N[C@H]3CCCCN(CC(=O)N4CCCC4)C3=O)ccc2o1 | 19 |  |  |

| SMILES | Activity (Plasma) [µM] | IC50 (Coagulation factor X) [nM] | other results |
| --- | --- | --- | --- |
| Cc1cc2cc(N/C(=N\C(=O)c3ccc(C(=O)N(C)C)cc3)N[C@H]3CCCCN(CC(=O)N4CCCC4)C3=O)ccc2o1 | 4 | 3 | fold change (FC) (Rattus norvegicus [1]): >=3.6 |
| Cc1cc2cc(N/C(=N/[N+](=O)[O-])N[C@H]3CCCCN(CC(=O)N4CCCC4)C3=O)ccc2o1 | >50 | 25 |  |
| Cc1cc2cc(N/C(=N\C(=O)c3ccccc3)N[C@H]3CCCCN(CC(=O)N4CCCC4)C3=O)ccc2o1 | 48 |  |  |
| Cc1cc2cc(N/C(=N\C(=O)c3ccc[n+]([O-])c3)N[C@H]3CCCCN(CC(=O)N4CCCC4)C3=O)ccc2o1 | 3 | 10 | IC50 (Cytochrome P450 3A4): 0.9 µM; IC50 (Cytochrome P450 2C19): 128 µM; IC50 (Cytochrome P450 2C9): 122 µM |
| Cc1cc2cc(N/C(=N\C(=O)c3ccc(Cl)nc3)N[C@H]3CCCCN(CC(=O)N4CCCC4)C3=O)ccc2o1 | 14 |  | IC50 (Cytochrome P450 3A4): 8 µM; IC50 (Cytochrome P450 2C19): 22 µM; IC50 (Cytochrome P450 2C9): 12 µM |
| COC(=O)c1cccc(C(=O)/N=C(\Nc2ccc3oc(C)cc3c2)N[C@H]2CCCCN(CC(=O)N3CCCC3)C2=O)c1 | 41 | 5 |  |
| Cc1cc2cc(N/C(=N\C(=O)c3ccc(C(=O)O)cc3)N[C@H]3CCCCN(CC(=O)N4CCCC4)C3=O)ccc2o1 | 5 |  |  |
| Cc1cc2cc(N/C(=N\C(=O)c3cncc(C(N)=O)c3)N[C@H]3CCCCN(CC(=O)N4CCCC4)C3=O)ccc2o1 | 7 |  | IC50 (Cytochrome P450 3A4): 0.4 µM; IC50 (Cytochrome P450 2C19): 37 µM; IC50 (Cytochrome P450 2C9): 10 µM |
| Cc1cc2cc(N/C(=N\C(N)=O)N[C@H]3CCCCN(CC(=O)N4CCCC4)C3=O)ccc2o1 | 60 |  |  |
| COC(=O)c1ccc(C(=O)/N=C(\Nc2ccc3oc(C)cc3c2)N[C@H]2CCCCN(CC(=O)N3CCCC3)C2=O)cc1 | 18 |  |  |
| Cc1cc2cc(N/C(=N\C(=O)c3ccc(C(N)=O)nc3)N[C@H]3CCCCN(CC(=O)N4CCCC4)C3=O)ccc2o1 | 5.7 |  | IC50 (Cytochrome P450 3A4): 18 µM; IC50 (Cytochrome P450 2C19): 13 µM; IC50 (Cytochrome P450 2C9): 22 µM |
| COC(=O)c1ccc(C(=O)/N=C(\Nc2ccc3oc(C)cc3c2)N[C@H]2CCCCN(CC(=O)N3CCCC3)C2=O)nc1 | 16 |  |  |
| Cc1cc2cc(N/C(=N\S(=O)(=O)c3ccccc3)N[C@H]3CCCCN(CC(=O)N4CCCC4)C3=O)ccc2o1 | >50 | 24 |  |
| Cc1ccc(C(=O)/N=C(\Nc2ccc3oc(C)cc3c2)N[C@H]2CCCCN(CC(=O)N3CCCC3)C2=O)cn1 | 12 |  | IC50 (Cytochrome P450 3A4): 7 µM; IC50 (Cytochrome P450 2C19): 27 µM; IC50 (Cytochrome P450 2C9): 9 µM |
| CCOC(=O)/N=C(\Nc1ccc2oc(C)cc2c1)N[C@H]1CCCCN(CC(=O)N2CCCC2)C1=O | 34 |  |  |
| Cc1cc2cc(N/C(=N\C(=O)c3nnn(C)n3)N[C@H]3CCCCN(CC(=O)N4CCCC4)C3=O)ccc2o1 | 28 |  |  |
